Source: ChEMBL document CHEMBL1147918, “Novel 5-substituted 1-pyrazolol analogues of ibotenic acid: synthesis and pharmacology at glutamate receptors” (Bioorg Med Chem, 2007)

Legend:
[1] = target: Metabotropic glutamate receptor 4 (Rattus norvegicus, UniProt P31423); experiment: Agonist activity at rat mGluR4 receptor expressed in CHO cells assessed as effect on intracellular cAMP level; assay type: functional, cell-based
How it was run: (§1)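 Means of at least three independent experiments, expressed as pEC50 or pKi ± SEM.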

[2] = Displacement of [3H]AMPA from AMPA receptor in rat cortical membrane; assay type: cell membranes
How it was run: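 Rat brain membranes prepared per Ransom and Stec; native AMPA receptor affinity measured with 5 nM [3H]AMPA. Means of at least three to four independent experiments; values as pIC50 or pKi ± SEM.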

[3] = target: T1, Metabotropic glutamate receptor 2 (Rattus norvegicus, UniProt P31421); experiment: (§2) Agonist activity at rat mGluR2 receptor expressed in CHO cells assessed as effect on intracellular cAMP level; assay type: functional, cell-based; how it was run: as §1
T1 sequence (P31421 whole entry): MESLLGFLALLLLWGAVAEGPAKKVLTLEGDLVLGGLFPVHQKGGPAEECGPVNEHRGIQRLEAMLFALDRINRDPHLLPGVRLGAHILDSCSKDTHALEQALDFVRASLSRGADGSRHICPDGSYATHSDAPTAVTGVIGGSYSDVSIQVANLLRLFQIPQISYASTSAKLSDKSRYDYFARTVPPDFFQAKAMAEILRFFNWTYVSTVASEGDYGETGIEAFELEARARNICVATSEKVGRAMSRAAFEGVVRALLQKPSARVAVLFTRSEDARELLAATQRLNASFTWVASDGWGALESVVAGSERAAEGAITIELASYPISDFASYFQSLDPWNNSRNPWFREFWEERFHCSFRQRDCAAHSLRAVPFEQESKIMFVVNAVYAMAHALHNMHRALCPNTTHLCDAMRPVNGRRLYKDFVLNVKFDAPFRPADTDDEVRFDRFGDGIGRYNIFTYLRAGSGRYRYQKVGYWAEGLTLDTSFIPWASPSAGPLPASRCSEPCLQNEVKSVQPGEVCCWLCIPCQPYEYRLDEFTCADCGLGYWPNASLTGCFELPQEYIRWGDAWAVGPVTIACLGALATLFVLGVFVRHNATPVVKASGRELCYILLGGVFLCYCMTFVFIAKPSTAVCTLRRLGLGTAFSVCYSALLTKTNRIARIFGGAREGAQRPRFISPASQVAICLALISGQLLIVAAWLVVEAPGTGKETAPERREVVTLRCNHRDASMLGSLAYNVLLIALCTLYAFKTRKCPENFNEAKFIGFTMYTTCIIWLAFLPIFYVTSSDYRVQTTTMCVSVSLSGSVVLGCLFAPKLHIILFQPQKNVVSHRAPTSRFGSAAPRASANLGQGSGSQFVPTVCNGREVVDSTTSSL

[4] = Displacement of [3H]KA from KA receptor in rat cortical membrane; assay type: cell membranes
How it was run: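 Native kainate receptor binding on rat brain membranes (Ransom and Stec preparation) using 5 nM [3H]KA. Means of at least three to four independent experiments, reported as pIC50 or pKi ± SEM.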

[5] = target: T2, Metabotropic glutamate receptor 1 (Rattus norvegicus, UniProt P23385); experiment: Agonist activity at rat mGluR1a receptor expressed in CHO cells assessed as effect on intracellular calcium level; assay type: functional, cell-based; how it was run: as §1
T2 sequence (P23385 whole entry): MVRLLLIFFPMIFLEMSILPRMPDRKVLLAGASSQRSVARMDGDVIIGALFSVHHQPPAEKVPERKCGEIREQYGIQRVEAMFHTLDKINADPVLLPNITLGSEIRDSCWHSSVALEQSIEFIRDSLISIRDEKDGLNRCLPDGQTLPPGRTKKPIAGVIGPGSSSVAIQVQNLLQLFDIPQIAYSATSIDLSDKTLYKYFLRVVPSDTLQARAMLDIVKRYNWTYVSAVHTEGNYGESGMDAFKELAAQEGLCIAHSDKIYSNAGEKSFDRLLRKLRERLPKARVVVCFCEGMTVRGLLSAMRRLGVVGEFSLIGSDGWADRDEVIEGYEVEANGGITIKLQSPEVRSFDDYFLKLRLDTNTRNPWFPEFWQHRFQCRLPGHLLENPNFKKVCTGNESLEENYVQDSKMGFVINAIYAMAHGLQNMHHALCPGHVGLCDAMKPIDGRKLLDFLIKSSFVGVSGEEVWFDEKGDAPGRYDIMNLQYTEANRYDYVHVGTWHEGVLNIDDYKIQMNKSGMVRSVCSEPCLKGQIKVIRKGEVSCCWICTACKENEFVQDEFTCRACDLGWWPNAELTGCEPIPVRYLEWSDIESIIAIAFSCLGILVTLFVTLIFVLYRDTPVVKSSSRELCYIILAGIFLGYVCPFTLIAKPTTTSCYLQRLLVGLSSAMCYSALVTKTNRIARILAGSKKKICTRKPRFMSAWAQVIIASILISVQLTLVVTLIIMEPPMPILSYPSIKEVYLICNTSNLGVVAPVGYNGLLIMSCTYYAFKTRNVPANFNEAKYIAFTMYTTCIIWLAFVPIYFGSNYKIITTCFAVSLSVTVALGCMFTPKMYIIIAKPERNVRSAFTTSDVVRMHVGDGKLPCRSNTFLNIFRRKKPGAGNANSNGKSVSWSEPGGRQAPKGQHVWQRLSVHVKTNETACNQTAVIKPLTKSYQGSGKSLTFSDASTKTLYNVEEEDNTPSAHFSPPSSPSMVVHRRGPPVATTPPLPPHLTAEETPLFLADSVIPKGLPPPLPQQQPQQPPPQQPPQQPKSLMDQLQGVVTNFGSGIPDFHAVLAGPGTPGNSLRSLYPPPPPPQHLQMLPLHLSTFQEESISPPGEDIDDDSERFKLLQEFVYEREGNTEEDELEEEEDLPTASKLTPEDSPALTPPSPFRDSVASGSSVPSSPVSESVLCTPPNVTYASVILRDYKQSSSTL

Glutamate NMDA receptor = experiment: Displacement of [3H]CGP39653 from NMDA receptor in rat cortical membrane; assay type: cell membranes
How it was run: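 NMDA receptor affinity on rat brain membranes prepared per Ransom and Stec, radioligand 2 nM [3H]CGP39653. Means of at least three to four independent experiments; pIC50 or pKi ± SEM.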

[6] = target: T1, Metabotropic glutamate receptor 2; experiment: Antagonist activity at rat mGluR2 receptor expressed in CHO cells assessed as effect on intracellular cAMP level; assay type: functional, cell-based; how it was run: as §1
[7] = target: Metabotropic glutamate receptor 2 (Rattus norvegicus) (UniProt P31421); experiment: as §2; assay type: functional, cell-based; how it was run: as §1
Chain of Metabotropic glutamate receptor 2 (Rattus norvegicus) (P31421 19-872 limits assumed): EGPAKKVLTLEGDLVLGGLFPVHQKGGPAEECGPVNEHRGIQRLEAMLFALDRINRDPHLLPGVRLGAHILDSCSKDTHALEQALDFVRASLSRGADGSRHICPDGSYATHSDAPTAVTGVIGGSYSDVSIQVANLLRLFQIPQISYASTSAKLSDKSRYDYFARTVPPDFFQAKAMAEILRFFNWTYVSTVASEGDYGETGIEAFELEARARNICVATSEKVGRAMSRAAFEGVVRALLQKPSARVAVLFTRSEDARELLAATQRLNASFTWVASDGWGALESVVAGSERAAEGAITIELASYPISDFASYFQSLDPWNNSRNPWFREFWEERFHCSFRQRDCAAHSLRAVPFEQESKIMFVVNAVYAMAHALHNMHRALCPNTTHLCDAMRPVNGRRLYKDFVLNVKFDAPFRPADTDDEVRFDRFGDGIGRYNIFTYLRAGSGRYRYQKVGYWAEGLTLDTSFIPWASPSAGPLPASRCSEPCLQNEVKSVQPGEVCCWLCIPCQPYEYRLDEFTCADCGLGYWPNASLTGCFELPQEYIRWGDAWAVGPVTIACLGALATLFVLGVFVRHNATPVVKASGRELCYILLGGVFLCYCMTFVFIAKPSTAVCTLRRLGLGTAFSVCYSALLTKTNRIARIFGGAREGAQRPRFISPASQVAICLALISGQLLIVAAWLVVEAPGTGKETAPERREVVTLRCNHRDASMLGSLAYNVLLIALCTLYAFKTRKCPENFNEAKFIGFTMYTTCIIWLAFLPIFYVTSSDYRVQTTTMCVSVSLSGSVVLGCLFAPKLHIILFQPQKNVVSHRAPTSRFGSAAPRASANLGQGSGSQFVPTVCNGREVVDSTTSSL

[8] = target: T2, Metabotropic glutamate receptor 1; experiment: Antagonist activity at rat mGluR1a receptor expressed in CHO cells assessed as effect on intracellular calcium level; assay type: functional, cell-based; how it was run: as §1

Chain of Metabotropic glutamate receptor 4 (P31423 whole entry): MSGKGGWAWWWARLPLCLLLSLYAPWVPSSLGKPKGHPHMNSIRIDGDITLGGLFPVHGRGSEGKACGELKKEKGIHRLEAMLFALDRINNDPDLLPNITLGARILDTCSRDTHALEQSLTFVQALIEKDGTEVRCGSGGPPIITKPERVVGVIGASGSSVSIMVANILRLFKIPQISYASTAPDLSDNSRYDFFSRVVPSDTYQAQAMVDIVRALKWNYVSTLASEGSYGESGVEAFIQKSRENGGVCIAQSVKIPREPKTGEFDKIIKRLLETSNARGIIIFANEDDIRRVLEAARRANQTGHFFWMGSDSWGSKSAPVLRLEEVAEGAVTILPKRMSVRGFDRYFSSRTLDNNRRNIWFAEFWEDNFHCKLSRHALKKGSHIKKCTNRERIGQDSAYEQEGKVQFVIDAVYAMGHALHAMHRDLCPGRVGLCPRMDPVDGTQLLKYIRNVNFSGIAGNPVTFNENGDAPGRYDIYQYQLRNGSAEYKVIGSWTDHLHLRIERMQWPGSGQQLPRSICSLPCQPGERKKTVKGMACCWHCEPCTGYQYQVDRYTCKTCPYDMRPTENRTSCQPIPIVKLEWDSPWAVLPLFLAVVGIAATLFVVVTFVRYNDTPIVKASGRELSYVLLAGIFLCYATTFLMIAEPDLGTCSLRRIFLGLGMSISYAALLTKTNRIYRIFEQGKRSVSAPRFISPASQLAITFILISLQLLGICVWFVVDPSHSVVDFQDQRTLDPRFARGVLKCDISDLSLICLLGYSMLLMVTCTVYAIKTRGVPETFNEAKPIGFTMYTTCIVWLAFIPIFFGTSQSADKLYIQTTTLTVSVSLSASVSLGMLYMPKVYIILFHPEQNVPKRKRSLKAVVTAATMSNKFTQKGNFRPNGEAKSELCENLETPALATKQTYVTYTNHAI

Row | Compound | EC50 [1] | IC50 [2] | EC50 ([3]; read-out: EC50) | IC50 [4] | EC50 [5] | Ki (Glutamate NMDA receptor) | Ki [6] | Log IC50 [4] | EC50 ([3]; read-out: Log EC50 (converted)) | Activity [7] | Log Ki (Glutamate NMDA receptor) | Ki ([8]; read-out: Ki) | Ki ([8]; read-out: Log Ki (converted))
1 | CCCCc1c(C(N)C(=O)O)cnn1O (racemic) | > 1000 µM | > 100 µM | > 1000 µM | > 100 µM | > 1000 µM | > 100 µM | – | – | – | – | – | – | –
2 | NC(C(=O)O)c1cnn(O)c1CC1CCCCC1 (racemic) | > 1000 µM | > 100 µM | – | > 100 µM | > 1000 µM | > 100 µM | 32 µM | – | – | – | – | – | –
3 | NC(C(=O)O)c1cnn(O)c1C(c1ccccc1)c1ccccc1 (racemic) | > 1000 µM | > 100 µM | > 1000 µM | 47 µM | > 1000 µM | > 100 µM | – | -4.33 | – | – | – | – | –
4 | CCCc1c(C(N)C(=O)O)cnn1O (racemic) | > 1000 µM | > 100 µM | 72 µM | > 100 µM | > 1000 µM | > 100 µM | – | – | 67.6 µM | – | – | – | –
5 | CCCCCc1c(C(N)C(=O)O)cnn1O (racemic) | > 1000 µM | > 100 µM | > 1000 µM | > 100 µM | > 1000 µM | > 100 µM | – | – | – | – | – | – | –
6 | NC(C(=O)O)c1cnn(O)c1Br (racemic) | > 1000 µM | > 100 µM | 170 µM | > 100 µM | > 1000 µM | 25 µM | – | – | 151 µM | 43% | – | – | –
7 | NC(C(=O)O)c1cnn(O)c1CC1CC1 (racemic) | > 1000 µM | > 100 µM | > 1000 µM | > 100 µM | > 1000 µM | 35 µM | – | – | – | – | -4.47 | – | –
8 | NC(C(=O)O)c1cnn(O)c1-c1ccccc1 (racemic) | > 1000 µM | > 100 µM | – | > 100 µM | > 1000 µM | > 100 µM | 180 µM | – | – | – | – | – | –
9 | CCc1c(C(N)C(=O)O)cnn1O (racemic) | > 1000 µM | > 100 µM | 57 µM | > 100 µM | > 1000 µM | 32 µM | – | – | – | – | – | – | –
10 | NC(C(=O)O)c1cnn(O)c1CCc1ccccc1 (racemic) | > 1000 µM | > 100 µM | > 1000 µM | > 100 µM | – | > 100 µM | – | – | – | – | – | 230 µM | 195 µM
11 | NC(C(=O)O)c1cnn(O)c1CCCc1ccccc1 (racemic) | > 1000 µM | > 100 µM | – | > 100 µM | – | 54 µM | 67 µM | – | – | – | – | 260 µM | –
12 | NC(C(=O)O)c1cnn(O)c1Cc1ccccc1 (racemic) | > 1000 µM | > 100 µM | – | > 100 µM | > 1000 µM | 67 µM | 120 µM | – | – | – | – | – | –
